SR-BI uptake up: SR-BI HDL lipid transfer activation; CHO ldlA[mSR-BI] cells, DiI-HDL uptake fluorescence, 3 h; 100 = double the neutral-control signal; activation, % at 12.5 µM; actives 0.096% (n = 320,000);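 active = mean replicate activation of at least 60% and every replicate at or above 60%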;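 also: 0% = median plate neutral-control signal and 100% = twice that signal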
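System: CHO ldlA[mSR-BI] cells / Medium: HEPES-buffered (25 mM, pH 7.4) F12 plus 0.5% BSA / Probe or stimulus: labelled HDL, 10 µg/mL / Doses: single compound concentration, delivered by pin transfer / Schedule: 3 h, 37 °C / Measured by: DiI fluorescence, bottom read / Measure: cell-associated DiI fluorescence as measure of HDL uptake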
H9c2 TAG inh: reduces triacylglycerol accumulation in H9c2 cells; Nile Red lipid (TAG) fluorescence; cells loaded with 200 µM oleic acid; inhibition, % at 12.5 µM; actives 0.66% (n = 230,000); AID 651582;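 active = pattern-corrected inhibition of lipid staining of at least 50% with the nuclear-stain viability signal not falling by more than 50%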;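 also: 0% = DMSO wells and 100% = triacsin C control wells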
Vif imaging: HIV Vif inhibition; HEK293T cells, Vif self-association by quenched fluorescence, imaging, 24 h; inhibition, % at 7.49 µM; actives 0.35% (n = 340,000); AID 602346; in the data active = inhibition above about 50%, passing the limit was not always enough
SR-BI HDL uptake: blocks mouse SR-BI lipid uptake from DiI-HDL; AID 488896; actives 0.96% (n = 320,000); Q61009; ldlA[mSR-BI] CHO cells, DiI-HDL uptake fluorescence, 3 h; inhibition, % at 12.5 µM;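 active = mean replicate inhibition of at least 70% and a set share of replicates each scoring 70 or more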;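 also: 0% = median of neutral control wells and 100% = median of positive control wells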
Target sequence (Q61009 whole entry, looked up): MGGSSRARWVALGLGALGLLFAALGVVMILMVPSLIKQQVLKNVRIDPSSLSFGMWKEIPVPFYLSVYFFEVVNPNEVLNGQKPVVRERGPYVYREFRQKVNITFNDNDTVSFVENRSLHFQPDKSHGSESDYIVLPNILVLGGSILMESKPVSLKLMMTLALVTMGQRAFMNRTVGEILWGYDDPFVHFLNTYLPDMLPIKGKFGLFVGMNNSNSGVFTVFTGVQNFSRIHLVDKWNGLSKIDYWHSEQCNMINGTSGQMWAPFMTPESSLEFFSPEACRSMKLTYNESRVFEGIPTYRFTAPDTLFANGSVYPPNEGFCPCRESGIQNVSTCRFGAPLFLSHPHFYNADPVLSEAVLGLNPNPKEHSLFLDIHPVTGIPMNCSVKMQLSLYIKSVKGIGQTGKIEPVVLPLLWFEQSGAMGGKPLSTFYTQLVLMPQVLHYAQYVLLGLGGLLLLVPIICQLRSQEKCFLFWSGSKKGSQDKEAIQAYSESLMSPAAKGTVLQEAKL
SMARCA2 activ: SMARCA2 function activation, primary screen; actives 1% (n = 370,000); MG213 cells, MMTV-luciferase reporter, dexamethasone, overnight; activation, % at 9.1 µM; AID 652017; in the data active = activation above about 7.8%;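 also: 0% = vehicle wells and 100% = reference activator wells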
Starred values were filed as active, the others as inactive; · = no result given. An excerpt weighted towards active compounds, which were near 2.5% of everything screened.

SMILES | SR-BI uptake up | H9c2 TAG inh | Vif imaging | SR-BI HDL uptake | SMARCA2 activ
COc1cccc(N(C)C(=O)[C@@H](C2CC2)[C@@H](O)c2ccc3ccccc3c2)c1 | · | · | · | · | -1.3
O=[N+]([O-])c1ccc(O)c(/C=N/NC2=NS(=O)(=O)c3ccccc32)c1 | -87.7 | · | 3.2 | 87.7* | -2.5
O=C(CCc1ccccc1)NNC(=O)c1cc(Cl)ccc1O | -115.4 | 11.6 | 1.9 | 115.4* | -2.6
COc1ccc(C(=O)Nc2ccc(C(=O)NCCc3ccc(OC)c(OC)c3)cc2)cc1 | -79.0 | 20.2 | -15.6 | 79.0* | -0.4
COc1cc(NC(=S)NC(=O)c2cc(C)cc(C)c2)ccc1NC(=O)c1cccs1 | -57.4 | -2.6 | 4.2 | 57.4 | 0.2
C=CCN=C1NC(c2cccc(F)c2)C(C(=O)OC)=C(C)N1C (stereo unspecified) | · | · | · | · | -2.8
O=C(N/N=C/c1ccccn1)c1cc(-c2ccc(Br)cc2)nc2ccccc12 | -75.9 | 42.9 | 12.6 | 75.9* | -1.7
CCC[C@@H](CNC)NC[C@H](Cc1ccccc1)NCCCCc1ccccc1 | 53.4 | 130.6* | 1.5 | -53.4 | -1.2
COCCNC(=O)C1(C)CCN(C(=O)c2cc(C)nn2C(C)(C)C)C1 (stereo unspecified) | · | 0.3 | 15.5 | · | -1.4
Oc1ccccc1-c1nc(NC2CCCC2)c2ccccc2n1 | -81.6 | · | -10.5 | 81.6* | -2.8
COc1ccc(OC)c(NC(=O)C(=O)c2cn(CC(=O)N3CCCC3)c3ccccc23)c1 | -80.5 | 14.3 | -2.0 | 80.5* | -1.3
CCOC(=O)C1=C(C)N=C2SCCC(=O)N2[C@@H]1c1cccs1 | 291.8* | 5.4 | -17.7 | -291.8 | 1.1
O=C(NCC1CCN(C(=O)C(=O)c2cc3ccccc3o2)CC1)c1ccc2c(c1)OCCCO2 | · | · | · | · | -4.5
CCC1(C(=O)OC)NC(c2ccco2)C2C(=O)N(c3ccc(C)cc3)C(=O)C21 (stereo unspecified) | 157.8* | -3.0 | 5.5 | -157.8 | -0.7
C#CCN(C[C@H]1[C@H](OC(=O)NC2CC2)[C@H](OC(=O)NC2CC2)C[C@@H](C(=O)OC)[C@H]1C(=O)OC)S(=O)(=O)c1ccc(C)cc1 | · | 10.7 | -4.0 | · | 0.1
CNC(=O)NC(=O)COc1ccc2oc3c(c2c1)CCCC3 | · | · | 5.9 | · | 2.5
O=C(Nc1ncc(Cc2cccc(C(F)(F)F)c2)s1)C1CCCO1 (stereo unspecified) | · | 3.4 | 1.5 | · | 3.5
Cc1ccc(CSCC(=O)Nc2ccccc2F)cc1 | · | -7.2 | 7.3 | · | 2.2
CN(C(=O)c1cc(COc2c(F)cccc2F)on1)C1CCOC1 (stereo unspecified) | 6.4 | 11.7 | -2.7 | -6.4 | 2.7
COc1ccc(C)c2sc(=NC(=O)c3ccc(C(C)=O)cc3)n(C)c12 | · | 9.2 | -2.6 | · | 2.6
CC(C)c1[nH]nc2c1C(c1ccccc1)N(Cc1ccccc1)C2=O (stereo unspecified) | · | · | · | · | -2.3
O=C(COC(=O)c1cccc(O)c1)Nc1ccc(N2CCOCC2)cc1 | -1.7 | 3.1 | 19.5 | 1.7 | -3.9
c1ccc(-c2noc(-c3ccccc3-c3ccccc3)n2)cc1 | -0.5 | -11.9 | 13.3 | 0.5 | 2.0
COc1ccc(NC(=O)c2cccc(S(=O)(=O)N3CCN(C)CC3)c2)c(OC)c1 | · | · | 54.3* | · | -2.8
O=C(NCCc1nc(-c2ccccc2Cl)no1)c1ccccc1 | -4.3 | · | 11.1 | 4.3 | -1.7
SMILES | SR-BI uptake up | H9c2 TAG inh | Vif imaging | SR-BI HDL uptake | SMARCA2 activ
CCN(CC)S(=O)(=O)c1ccc(-c2nnc(SCc3nnc(-c4ccc(C)cc4)o3)n2CC)cc1 | -72.1 | · | -11.3 | 72.1* | 1.4
COc1ccc2sc(-c3ccc(SC)cc3)c(C#CC(C)(C)O)c2c1 | -64.3 | 43.7 | 1.4 | 64.3 | 0.8
CCc1cc2c(=O)c(-c3ccc4c(c3)OCCO4)coc2c(CN2CCCCC2C)c1O (stereo unspecified) | -50.0 | 11.3 | -11.6 | 56.5 | -4.1
COc1ccccc1NC(=O)NNC(=O)c1cc2ccccc2cc1O | -93.7 | 20.3 | -0.6 | 93.7* | -1.6
CCN=C1S/C(=C\c2cc(Cl)c(OC)c(OC)c2)C(=O)N1CC | -77.1 | · | -3.1 | 77.1* | 3.3
NNC(=S)Nc1c(Br)cc(F)cc1Br | 16.2 | -1.6 | -1.4 | -16.2 | -5.3
CCC1=NN(C(=O)c2ccc([N+](=O)[O-])cc2)C(O)(c2ccccc2)C1 (stereo unspecified) | -82.4 | 5.3 | -6.8 | 82.4* | 0.7
Cc1ccccc1C(=O)NC1CCCCN(Cc2ccc(Cl)cc2)C1=O (stereo unspecified) | · | · | · | · | -1.9
COC(=O)[C@]12C[C@H](CC(=O)N3CCOCC3)C(=O)N(CCC3=CCCCC3)C1=C[C@H](C(C)(C)C)O[C@@H]2C | · | · | · | · | -3.4
Cc1ccc(C(=O)Nc2sc3c(c2C#N)CCCCC3)cc1C | -67.5 | 10.1 | · | 67.5 | 3.4
COc1ccc(Nc2oc(-c3ccc(OC)cc3)nc2C#N)cc1 | -36.5 | 24.2 | 9.1 | 36.5 | 2.9
Cc1ccc(C(=O)NNC(=O)c2ccc3ccccc3c2O)cc1 | -111.1 | 7.2 | 1.1 | 111.1* | -1.4
O=C(NCc1cccc(F)c1)c1cccc2c1C(=O)c1ccc(N3CCC(Cc4ccccc4)CC3)cc1S2(=O)=O | -27.2 | -29.8 | 121.2* | 27.1 | ·
Cc1c(C(=O)NNC(=O)c2ccccc2O)oc2ccc(Br)cc12 | -129.4 | 0.4 | -3.9 | 129.4* | -0.9
COc1cc(OC)cc(C(=O)NNC(=O)c2cc3ccccc3cc2O)c1 | -113.6 | · | 34.5 | 113.6* | -2.6
Cc1ccc2nc(NC(=O)c3ccc(N4C(=O)CCC4=O)cc3)sc2c1 | -77.2 | -14.2 | -3.4 | 77.2* | -4.1
Cc1ccc(C(=O)Nc2cccc(-c3ccc(N4CCOCC4)nn3)c2)cc1C | -77.4 | 21.0 | 2.2 | 77.4* | -0.6
C[C@H]1CN([C@@H](C)CO)C(=O)CCCn2cc(nn2)CO[C@@H]1CN(C)S(=O)(=O)c1ccc(F)cc1 | · | · | · | · | -3.8
COc1ccccc1CCn1cnc(-c2cccc(Br)c2)c1C(C)C | · | · | · | · | -9.3
COc1ccc(N2C(=O)c3n[nH]c(C(C)C)c3C2c2ccc(F)cc2)cc1 (stereo unspecified) | · | · | · | · | -1.8
O=C(N/N=C\c1cc(Cl)ccc1O)c1ccc(S(=O)(=O)N2CCCCC2)cc1 | -134.6 | · | -4.0 | 134.6* | 3.0
CCN1C(=O)/C(=C2/Sc3ccc(OC)cc3N2C)SC1=Nc1cccc(O)c1 | -94.1 | · | 5.6 | 94.1* | 7.0
COc1ccc(CCC[C@@H](CCC(=O)N(c2ccccc2)c2ccccc2)CCc2ccccc2)cc1 | · | · | · | · | -3.4
O=C(N/N=C/c1cc(Cl)cc(Cl)c1O)c1ccncc1 | -131.7 | 65.4* | -0.5 | 131.7* | -5.1
COC(=O)c1ccc2nc(-c3ccc(OC)c(OC)c3)c(CC3CCCCC3)n2c1 | · | · | · | · | -1.8
COc1ccc(C(=O)C[n+]2cc(Br)cc3ccccc32)cc1[N+](=O)[O-] | -49.4 | · | -3.5 | 49.4 | -1.7
O=C(N/N=C/c1ccc([N+](=O)[O-])cc1)c1ccc(COc2ccccc2-c2ccccc2)cc1 | -99.3 | -5.3 | 3.9 | 99.3* | -1.1
COc1ccc(NC(=O)Cc2c(C)n(C(=O)c3ccc(Cl)cc3)c3ccc(OC)cc23)cc1 | -52.0 | 36.3 | 0.0 | 52.0 | -2.5
CCOC(=O)C1=CCN(S(C)(=O)=O)C1c1ccc(Cl)cc1 (stereo unspecified) | · | · | · | · | 2.7

Screening results from PubChem BioAssay.
